Active and inactive are the calls of the source. The rule behind the calls is not given here. Square brackets hold non-standard residues; d marks the D form. Peptide text beside a SMILES is read from it. * marks the point of attachment. Phe(4-NO2) = N[C@@H](Cc1ccc([N+](=O)[O-])cc1)C(=O)O; Phe(4-NH2) = Nc1ccc(C[C@H](N)C(=O)O)cc1; Propionyl = CCC(=O)*; Bz = O=C(c1ccccc1)*
Legend:
[1] = test system: Hepatitis B virus; experiment: Antiviral activity against HBV in human HepG2(2.2.15) cells assessed as inhibition of HBsAg production after 9 days by enzyme immunoassay; type: functional, organism-based
Method in brief: (§1)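 2.2.15 cells seeded at 1.0 × 10⁵ cells/mL in MEM with 10% FBS for 24 h. After attachment, exposed to 50, 25 or 12.25 µg/mL in fresh DMEM, 4 wells per concentration, for 9 d, with medium changed every 3 d. Supernatant HBsAg and HBeAg measured by semiquantitative EIA kits on days 6 and 9. Untreated cells as control. Run twice.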

[2] = test system: Hepatitis B virus; experiment: Antiviral activity against HBV in human HepG2(2.2.15) cells assessed as inhibition of HBeAg production after 9 days by enzyme immunoassay; type: functional, organism-based; method in brief: as §1
[3] = Cytotoxicity against human HepG2(2.2.15) cells treated for 9 days measured after 24 hrs of last treatment by neutral red uptake assay; type: cell-based; conditions: read-out: TC50
Method in brief: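 Confluent 2.2.15 cells treated as for the antiviral assay, 0.2 mL medium per well, with untreated control wells on each plate. Neutral red dye uptake read as absorbance at 510 nm relative to untreated cells, 24 h after day 9 of treatment.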

[4] = Selectivity index, ratio of TC50 for human HepG2(2.2.15) cells to IC50 for HBV
[5] = test system: Hepatitis B virus; experiment: Antiviral activity against HBV in human HepG2(2.2.15) cells assessed as inhibition of viral genome replication after 9 days by Southern blot hybridization; type: functional, organism-based; conditions: HepG2 2.2.15, 216 h
Method in brief: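 Confluent 2.2.15 cultures in RPMI 1640 with 2% FBS received daily doses, with medium and drug renewed each day. Intracellular HBV DNA quantified by Southern blot hybridization. IC50 calculated by […].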

IC50 [5] [µM] | SMILES | Activity [1] | Activity [2] | CC50 at 216 h [3] [µM] | Selectivity Index [4]
 | CC(=O)Nc1ccc(C[C@H](NC(=O)[C@H](Cc2ccccc2)NC(=O)c2ccccc2)C(=O)O)cc1 (Bz-Phe-[Phe(4-NH2)](Ac)-OH) | inactive | inactive |  | 
 | Cc1ccc(C(=O)N[C@@H](Cc2ccccc2)C(=O)N[C@H](CO)Cc2ccccc2)cc1 | inactive | inactive | 1860 | 
2.33 | O=C(N[C@@H](Cc1ccccc1)C(=O)N[C@H](CO)Cc1ccccc1)c1ccc(Cl)cc1 | inactive | inactive | 65.8 | 28.29
54.2 | O=C(N[C@@H](Cc1ccc([N+](=O)[O-])cc1)C(=O)N[C@@H](Cc1ccccc1)C(=O)O)c1ccccc1 (Bz-[Phe(4-NO2)]-Phe-OH) | inactive | inactive | 841 | 15.52
 | CC(=O)Nc1ccc(C[C@@H](CO)NC(=O)[C@H](Cc2ccccc2)NC(=O)c2ccccc2)cc1 | inactive | inactive | 164 | 
 | O=C(N[C@@H](Cc1ccccc1)C(=O)N[C@@H](Cc1ccc(O)cc1)C(=O)O)c1ccccc1 (Bz-Phe-Tyr-OH) | inactive | inactive |  | 
 | O=C(N[C@@H](Cc1ccccc1)C(=O)N[C@H](CO)Cc1ccc([N+](=O)[O-])cc1)c1ccccc1 | inactive | inactive | 117 | 
25.4 | O=C(N[C@@H](Cc1ccccc1)C(=O)N[C@@H](Cc1ccccc1)C(=O)O)c1ccccc1 (Bz-Phe-Phe-OH) | inactive | inactive | 313 | 12.36
 | O=C(N[C@@H](Cc1ccccc1)C(=O)N[C@H](CO)Cc1ccccc1)c1ccccc1Cl | inactive | inactive | 382 | 
 | O=C(N[C@@H](Cc1ccccc1)C(=O)N[C@H](CO)Cc1ccccc1)c1ccccc1 | inactive | inactive | 574 | 
 | CCC(=O)Nc1ccc(C[C@H](NC(=O)[C@H](Cc2ccccc2)NC(=O)c2ccccc2)C(=O)O)cc1 (Bz-Phe-[Phe(4-NH2)](Propionyl)-OH) | inactive | inactive | 1150 | 
60.5 | Cc1cccc(C(=O)N[C@@H](Cc2ccccc2)C(=O)N[C@H](CO)Cc2ccccc2)c1 | inactive | inactive | 185 | 3.06
3.94 | CC(=O)Nc1ccc(C[C@H](NC(=O)c2ccccc2)C(=O)N[C@H](CO)Cc2ccccc2)cc1 | inactive | inactive | 93.8 | 23.82
82.4 | Nc1ccn([C@@H]2CS[C@H](CO)O2)c(=O)n1 [LAMIVUDINE] |  |  | 3430 | 41.59
 | O=C(N[C@@H](Cc1ccc([N+](=O)[O-])cc1)C(=O)N[C@H](CO)Cc1ccccc1)c1ccccc1 | inactive | inactive | 119 | 
